Test system: MS2 coat protein
Experiment: apparent Kd, MS2 coat protein; higher = weaker binding; RNA-MaP array; tryptophan 2.4 mM where present
Method in brief: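 Each design was made on Illumina sequencing-chip clusters by stalled E. coli RNA polymerase and titrated with SNAP-549-labelled MS2 coat protein from 0.7 or 1.5 nM, doubling to 3 µM, in the absence and then the presence of constant ligand. The buffer was 100 mM Tris-HCl pH 7.5, 80 mM KCl, 4 mM MgCl2, BSA, DTT, yeast tRNA and Tween-20. The apparent Kd is the median of filtered per-cluster fits of binding curves, with green signal normalised to red-channel RNA signal and control-cluster median Fmax.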

[1] = designed as: ON switch for tryptophan, no ligand
[2] = ligand present: tryptophan, designed as: ON switch for tryptophan
[3] = designed as: OFF switch for tryptophan, no ligand
[4] = ligand present: tryptophan, designed as: OFF switch for tryptophan

Row | Sequence | apparent Kd [1] [nM] | apparent Kd [2] [nM] | apparent Kd [3] [nM] | apparent Kd [4] [nM]
1 | UCGGAGAAGUCGGCCGCCACUGAACUCUUGUUCUACAUGAGGAUCACCCAUGUUCCUUUGUUUAACAGGACCGGGACUUAUACGA | 224 | 96.3 | – | –
2 | CACGAAAGAUCGGCCGCCACUAUUUGAUGUGUUCUUUCACAUGAGGAUCACCCAUGUUCUUAUUAUAGGACCGGGAUUGAGCGUG | – | – | 83.8 | 64.3
3 | UCAUAAGUACCGGUCCUCAGAUCCUCAUGACGAGGACCGGUACGGCCGCCACUCGAAACAUGAGGAUCACCCAUGUAAUAAUAUU | – | – | 21.3 | 19
4 | AGCACUGUGACGGCCGCCACUACAUAUAGGGUGGUCAGGCCCAUAAUACAUGAGGAUCACCCAUGUAGGACCGGGUCUCAGUGCA | – | – | 16.8 | 12.1
5 | UACUUGCUGACGGCCGCCACUAGAACAUGAGGAUCACCCAUGUACCCGGUCCUACAUGGGAUGACUAGGACCGGGUCAGCAAGAU | – | – | 40.9 | 141
6 | AAUGUAUGGCACAUGAGGAUCACCCAUGUGCGAGGACCGGUACGGCCGCCACUCGGUCCUGGAUUCUUAUUACUAUACAUUAAUG | – | – | 14.5 | 16.7
7 | AUACAUGAGGAUCACCCAUGUGAUGGCCGGCGAGGACCGGUACGGCCGCCACUCGUGAUCCGUCCUGAGAGCAAAGCCCUCAACA | 82.1 | 102 | – | –
8 | CUGUACAUCUCGGCCGCCACUGCAACAUGUACACAUGGACAUGUACAUGAGGAUCACCCAUGUGGCAGGACCGGGAGGUGUGCAG | 192 | 26.5 | – | –
9 | GGUUACUCUACGGCCGCCACUGAUUAAUUAUAAUCCUGUACAUAAACAUGAGGAUCACCCAUGUACAGGACCGGGUAGUGUAACC | 34.7 | 29.1 | – | –
10 | AACAUGAGCACGGCCGCCACUCCAUGAACAUGAGGAUCACCCAUACACAUGAGGAUCACCCAUGUGAGGACCGGGUGUCCAUGUG | – | – | 13.3 | 56.6
